# Hits are enriched below; roughly 3.4% of the tested compounds scored in any of these assays.
# UCH37 DUB inh = inhibitors of human UCH37 deubiquitinase, primary screen, biochemical, Ub-AMC cleavage, fluorescence; 0.33% of 330,000 active; Ubiquitin carboxyl-terminal hydrolase isozyme L5 (Homo sapiens), Q9Y5K5; purified proteasome/UCH37; inhibition, % (no concentration beside the values);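 active means mean inhibition over replicate wells above about 20%, limit read from the data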;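 further: 0% = compound-free wells with enzyme and 100% = wells lacking proteasome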
#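 Material: Human UCH37 enzyme supplied as purified proteasome complex | Schedule: 30 min compound-proteasome preincubation then 25 min substrate reaction, room temperature | Detection: AMC fluorescence from Ub-AMC cleavage, excitation 355 nm, emission 460 nm | Benchmarks: Wells without proteasome as full block, compound-free enzyme plus substrate as uninhibited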
# AHR act = AHR activators, primary screen, cell-based, luminescence, luciferase reporter, human | AHR-responsive luciferase reporter cells | activation, % at 5 µM | 2.5% of 320,000 active; in the data active means activation above about 47%;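 further: 0% = vehicle wells and 100% = reference agonist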
# Target sequence (P35869 whole entry, looked up): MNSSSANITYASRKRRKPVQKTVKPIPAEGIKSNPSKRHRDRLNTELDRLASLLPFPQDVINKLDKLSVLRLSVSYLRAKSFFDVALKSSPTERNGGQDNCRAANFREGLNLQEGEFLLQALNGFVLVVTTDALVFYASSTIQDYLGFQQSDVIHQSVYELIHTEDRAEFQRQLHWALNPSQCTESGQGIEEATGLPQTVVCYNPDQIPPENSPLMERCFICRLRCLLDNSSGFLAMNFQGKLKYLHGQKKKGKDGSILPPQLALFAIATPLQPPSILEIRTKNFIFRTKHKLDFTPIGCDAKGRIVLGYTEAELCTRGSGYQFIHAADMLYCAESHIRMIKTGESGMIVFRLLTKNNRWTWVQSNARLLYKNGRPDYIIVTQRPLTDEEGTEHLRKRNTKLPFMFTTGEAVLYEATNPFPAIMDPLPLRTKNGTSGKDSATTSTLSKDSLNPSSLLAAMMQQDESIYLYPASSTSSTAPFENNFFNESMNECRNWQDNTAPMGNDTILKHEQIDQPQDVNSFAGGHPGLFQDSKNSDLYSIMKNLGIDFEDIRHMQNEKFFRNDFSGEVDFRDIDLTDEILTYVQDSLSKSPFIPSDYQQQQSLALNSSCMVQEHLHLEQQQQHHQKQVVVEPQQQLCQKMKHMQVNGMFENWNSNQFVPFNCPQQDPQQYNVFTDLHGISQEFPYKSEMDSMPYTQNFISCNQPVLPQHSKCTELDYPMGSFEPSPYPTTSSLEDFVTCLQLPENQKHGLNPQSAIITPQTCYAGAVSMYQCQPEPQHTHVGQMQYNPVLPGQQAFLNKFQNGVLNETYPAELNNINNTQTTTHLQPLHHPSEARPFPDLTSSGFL
# Arrestin-AP2 inh = inhibitors of beta-arrestin/AP2 binding, primary screen, biochemical, GPCR trafficking, flow cytometry; beta-arrestin 1 C-terminal peptide binding to AP2 beta2-adaptin appendage (human); FITC-arrestin peptide / GST-AP2 beads; AP2 beta2 appendage carries R879A mutation; inhibition, % at 10 µM; 0.31% of 340,000 active; AID 504490, 2011;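 active means inhibition above a set limit, near 3 SD of compounds lacking own fluorescence, cut at about 54% in these data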;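 further: plate controls were DMSO wells for no effect and 5 µM unlabelled arrestin peptide for full effect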
#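 System: GST-AP2 R879A bound to glutathione beads, E. coli-expressed. Also added: 50 nM FITC-arrestin peptide. Schedule: compound with beads 12 min RT, then probe 1 h RT. Signal: bead flow cytometry, FITC channel. Read-out basis: percent response.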
# A3A deaminase = APOBEC3A ssDNA deaminase inhibitors, primary screen, selectivity assay for APOBEC3G inhibitor project, biochemical, FAM/TAMRA oligo cleavage fluorescence | DNA dC->dU-editing enzyme APOBEC-3A (Homo sapiens), P31941 | recombinant A3A, FAM/TAMRA ssDNA deamination fluorescence | inhibition, % at 20 µM | 0.41% of 330,000 active | AID 493011, 2011;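 active means at least 40% inhibition at 20 µM here, with at most 30% in a related deaminase screen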;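 further: plate controls were A3A with DMSO for no effect and wells lacking A3A enzyme for full effect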
# PolyA inhibitor = polyadenylation inhibitors in yeast reporter cells, primary screen, luminescence, S. cerevisiae; S. cerevisiae SKY197-pL101 polyadenylation reporter, beta-gal luminescence; efflux-impaired pdr1/pdr3 knockout yeast; score 100 = 6 SD above DMSO; activity score, % at 12 µM; 0.02% of 300,000 active;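 active means lowest replicate activity score at least 50, where 100 means six control SD above control mean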;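 further: yeast exposed to compound for 9 h at 30 °C; higher score means more reporter readthrough which indicates perturbed polyadenylation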
# A3G deaminase = APOBEC3G DNA deaminase inhibitors, primary screen, biochemical, fluorescence, single-stranded DNA substrate, uHTS; DNA dC->dU-editing enzyme APOBEC-3G (Homo sapiens), Q9HC16; recombinant A3G, ssDNA deamination FAM/TAMRA fluorescence; inhibition, % at 20 µM; 0.28% of 330,000 active;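 active means inhibition of at least 40% at 20 µM, with no more than 30% in the related APOBEC3A deaminase screen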;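 further: plate controls were DMSO wells with A3G for no effect and wells lacking A3G enzyme for full effect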
# AHR act cf = AHR activators, confirmation, cell-based, luminescence, luciferase reporter, human | shares compounds with AHR act | activation, % at 9 µM | human cells, AHR-responsive luciferase reporter | 87% of 2,300 active; in the data active means activation above about 49%;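 further: HepG2 hepatoma cells carrying a DRE-driven firefly luciferase reporter; 0% = vehicle wells and 100% = reference agonist wells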
# PXR act counter = human PXR activators, counter-screen for AHR activator project, cell-based, luciferase luminescence; shares compounds with AHR act; cell-based PXR reporter; activation, % at 11.6 µM; 88% of 2,300 active; in the data active means activation above about 11%;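 further: human hepatoma DPX-2 cells expressing full-length human PXR; 0% = DMSO and 100% = reference agonist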
# * hit, by the source's call; ? = inconclusive; / = not tested or not shown.
SMILES,UCH37 DUB inh,AHR act,Arrestin-AP2 inh,A3A deaminase,PolyA inhibitor,A3G deaminase,AHR act cf,PXR act counter
O=C(/C=C/Nc1ccc(F)cc1F)c1ccco1,-1,41,24,11,-5,1,/,/
CC1=CC(C)(C)N(C(=O)CN2C(=O)c3ccccc3C2=O)c2ccc(C)cc21,2,-1,-4,-1,-12,-4,/,/
Cc1ccc(NC(=O)c2oc3ccccc3c2NC(=O)C2CC2)cc1,-7,122*,8,-3,4,-5,65*,32*
Cn1c(=O)c(/C=C/c2ccc(F)cc2)nc2ccccc21,-46,/,-11,/,-20,/,/,/
CC(C)/C=N/Nc1nc(-c2ccc(Br)cc2)cs1,/,141*,-2,-6,-19,-10,16,18*
O=C(NN=Cc1ccncc1)C1CC1C(=O)NN=Cc1ccncc1 (stereo not drawn),4,/,/,/,/,/,/,/
COc1ccc(O)c(-c2cc(-c3ccc(F)cc3)n[nH]2)c1,3,96*,7,1,-14,0,159*,15*
CC(=O)N1CC=C2C(C#N)=C(N)C(C#N)(C#N)C(CCc3ccccc3)C2C1 (stereo not drawn),-28,80*,28,-2,-19,-2,73*,24*
COc1cccc(C(=O)Nc2nnc(C(C)C)s2)c1,2,133*,21,-1,-2,-8,0,28*
CCn1c(SCC(=O)NN=Cc2ccccc2OCC(=O)O)nnc1-c1ccc(C(C)(C)C)cc1,1,/,/,/,/,/,/,/
CCOCc1cnc(C)nc1NCC(=O)c1c(C)[nH]c2ccccc12,4,3,-13,36,-5,19,/,/
Cc1cc(NCc2ccccn2)n2nc(C)c(-c3ccc(Cl)cc3)c2n1,-108,16,4,0,-29,-1,/,/
Cc1cccc(NC2=C(NCCO)C(=O)c3ccccc3C2=O)c1,8,113*,18,-1,1,-5,77*,65*
Cc1ccc(C(=O)Nc2ccc3c(c2)OCO3)o1,5,122*,8,0,16,-2,108*,39*
COc1ccc(/C=N/NC(=O)c2cccc(NC(=O)c3ccccc3)c2)c(C(=O)O)c1OC,/,113*,3,-1,-4,-8,95*,13*
COc1ccc(/C=C2\Oc3cc(OCC(=O)N4CCC[C@H]4C(=O)O)ccc3C2=O)c(OC)c1,3,0,-9,-3,-12,-9,/,/
Clc1ccc(Cl)c(-c2nn3c(Cn4cnc5ccccc54)nnc3s2)c1,3,20,12,13,-2,-2,/,/
CC(=O)c1cccc(Nc2nc(-c3ccccc3)nc3ccccc23)c1,-22,45,-8,-1,-21,19,/,/
COc1cc(NC(=O)c2cc(OC)c(OC)c(OC)c2)ccc1NC(=O)c1cccs1,4,17,-3,-2,8,-4,/,/
O=[N+]([O-])c1cccc(S(=O)(=O)NN=Cc2ccc3c(c2)OCO3)c1,5,/,/,/,/,/,/,/
Cc1c(/C=N/NC(N)=O)c2ccccn2c1C(=O)c1ccc(F)cc1,/,90*,1,1,-14,3,26,77*
CCC(C)C(=O)Nc1nc(C)c(-c2csc(Nc3ccccc3OC)n2)s1 (stereo not drawn),4,110*,2,-6,15,-7,85*,51*
COc1ccc(Br)cc1C=NN1C(=O)CSC1=S,3,/,/,/,/,/,/,/
CN(C)c1cc(-c2ccc(Br)cc2)oc(=O)c1Cl,6,85*,-14,-2,-5,-7,70*,22*
Cn1/c(=N/NC(=O)c2cccc(OC(F)F)c2)sc2ccccc21,/,118*,1,-1,7,1,110*,119*
SMILES,UCH37 DUB inh,AHR act,Arrestin-AP2 inh,A3A deaminase,PolyA inhibitor,A3G deaminase,AHR act cf,PXR act counter
Oc1c(C=NCc2ccc(F)cc2)[nH]c2ccc(Br)c(Cl)c12,/,81*,/,-3,18,-2,86*,31*
Cc1ccsc1C1NC(=O)c2c(sc3c2CCN(C)C3)N1 (stereo not drawn),-13,92*,10,-4,10,-7,54*,17*
COc1cc(C(=O)N/N=c2/sc3ccccc3n2C)cc(OC)c1OC,/,171*,1,-3,10,-6,82*,56*
Cc1nn(C(=O)CNC(=O)c2ccccc2)c(C)c1C,3,1,11,-10,-16,-7,/,/
CCCCc1ccc(C(C)=NNC(=O)C2CCCC2)cc1,3,/,/,/,/,/,/,/
CCOc1ccc2c(c1)sc(=NC(=O)C1CC1)n2C,-10,92*,2,-6,-16,-2,71*,37*
c1ccc2c(c1)oc1c(NCCCn3ccnc3)ncnc12,-2,106*,21,-5,8,2,110*,22*
COc1ccc(N2CCN(c3cc(C)c4ccc(C)cc4n3)CC2)cc1,/,100*,0,-11,-3,-5,110*,18*
Cc1cccc(NC(=O)CSc2nc3c([nH]c4ccccc43)c(=O)n2C)c1,0,35,1,2,20,1,/,/
O=C(CN1CCOCC1)NN=Cc1ccc(C(=O)O)cc1,-1,/,/,/,/,/,/,/
O=C(/C=C/c1c[nH]c2ccccc12)c1ccccc1,-8,93*,4,-3,-16,-2,105*,28*
Cn1cccc1CC(=O)NN=Cc1ccc(C(C)(C)C)cc1,4,/,/,/,/,/,/,/
COC(=O)CCC(C)=NNc1ccc([N+](=O)[O-])cc1[N+](=O)[O-],8,/,/,/,/,/,/,/
COc1ccc(N=CC2=C(O)CC(c3ccccc3)CC2=O)c(OC)c1 (stereo not drawn),-14,116*,9,0,?,-8,104*,21*
COc1cc(OC)c(C2Nc3cccc4cccc(c34)N2)c(OC)c1,-139,/,26,-3,12,-5,/,/
Cc1cccc(OCC(=O)ON=C(N)c2ccccn2)c1,0,/,/,/,/,/,/,/
O=c1c2ccccc2nc2sc3ccccc3n12,-5,113*,19,-2,/,1,155*,14*
O=C(/C=C/Nc1ccc(F)cc1F)c1ccc(Br)cc1,-3,90*,7,-1,-8,3,90*,12*
CCN(CC)c1ccc(/C=C(\C#N)c2ccccn2)cc1,/,-8,14,-3,-37,23,/,/
O=C1c2cc(F)ccc2-n2c1nc1ccccc1c2=O,/,100*,2,-2,-53,-2,-16,-17
Cc1ccc(-c2nc(NN=Cc3ccncc3)c3ccccc3n2)cc1,4,/,/,/,/,/,/,/
O=C1C=C(c2ccc(-c3ccccc3)c(F)c2)C[C@@H](c2ccc3c(c2)OCO3)C1,2,3,-18,-1,/,-4,/,/
